Experimental data: ChEMBL document CHEMBL1134664, “Influence of polyamine architecture on the transport and topoisomerase II inhibitory properties of polyamine DNA-intercalator conjugates” (J Med Chem, 2001)

Key:
L1210 [1] = assay: Cytotoxicity against murine leukemia (L1210) cells was determined at 47h; format: functional, cell-based; settings: Mus musculus, L1210, 47 h
Summary of the method: (§1)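 L1210 murine leukemia cells in early to mid log phase (under 5% trypan blue positive before the start) were grown at 37 °C in 5% CO2 in 96-well plates with increasing drug concentrations for the stated time. A methotrexate positive control was included in every trial. Viability was read by colorimetric NAD(P)H-dependent formazan production, and the IC50 was taken from this.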

L1210 [2] = assay: Cytotoxicity against murine leukemia (L1210) cells was determined at 94h; format: functional, cell-based; settings: Mus musculus, L1210, 94 h; summary of the method: as §1

SMILES | IC50 (L1210 [1]) | IC50 (L1210 [2])
NCCCNCCCCN(CCCN)CCCCNc1c2ccccc2nc2ccccc12 | 23 µM | 17 µM
CCCCNc1c2ccccc2nc2ccccc12 | 2 µM | 2 µM
NCCCCN(CCCN)CCCCCNc1c2ccccc2nc2ccccc12 | > 100 µM | > 100 µM
NCCCN(CCCCNCc1c2ccccc2cc2ccccc12)CCCCN(CCCN)CCCCNCc1c2ccccc2cc2ccccc12 | 44 µM | 61 µM
NCCCN(CCCCCNCc1c2ccccc2cc2ccccc12)CCCCN(CCCN)CCCCCNCc1c2ccccc2cc2ccccc12 | 18 µM | 25 µM
NCCCN(CCCCNc1c2ccccc2nc2ccccc12)CCCCN(CCCN)CCCCNc1c2ccccc2nc2ccccc12 | 40 µM | 74 µM
NCCCCN(CCCN)CCCCNc1c2ccccc2nc2ccccc12 | 75 µM | 55 µM
NCCCCN(CCCN)CCCCCNCc1c2ccccc2cc2ccccc12 | 7 µM | 5 µM
NCCCN(CCCCCNc1c2ccccc2nc2ccccc12)CCCCN(CCCN)CCCCCNc1c2ccccc2nc2ccccc12 | 17 µM | 23 µM
NCCCNCCCCN(CCCN)CCCCNc1ccnc2cc(Cl)ccc12 | > 100 µM | > 100 µM
NCCCCN(CCCN)CCCCNCc1c2ccccc2cc2ccccc12 | 13 µM | 6 µM
